# Results reported in the RNAGym collection of RNA variant scans (doi:10.1038/s41586-018-0170-7).
# B1: tRNA (parent)
# chain: GUUCCGUUGGCGUAAUGGUAACGCGUCUCCCUCCUAAGGAGAAGACUGCGGGUUCGAGUCCCGUACGGAACG
# Variants of: B1
# Assay: yeast fitness, log relative to wild type (ln ratio); higher = fitter; tRNA-Arg(CCU), competitive growth, 37 C, 1 M NaCl
# Method in brief: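 Genotype fitness is expressed as the natural log of its generations over those of the wild type. Each pool of the tRNA-Arg(CCU) variant library, carried on a HIS3 centromeric plasmid in BY4742 lacking the chromosomal gene, came from one of two independent transformations and grew 4 generations in SC-HIS at 30 °C before ~6.5 generations (~26.5 h) in SC-HIS 1M NaCl at 37 °C. Generation numbers used OD-scaled log2 output/input frequencies from 125 bp paired-end Illumina sequencing, combined across replicates by inverse-variance weighting.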
row,Variant,yeast fitness (ln)
1,ACUCCGUUGGCGUAAUGGUAACGCGUCUCCCUCCUAAGGAGACGAUUGCGGGUUCGAGUCCCGUACGGGUUG,-0.384
2,AUUCCUUUGGCGUAAUGGUAACGCGUCUCCCUCCUAAGGAGAAGACUGCGGGUUCGAGUCCCGUAAGGGUUG,-0.432
3,AUUCCUUUGGCGUAAUGGUAACGCGUCUCCCUCCUAAGGAGAAGACUGCGGGUUCGAGUCCCGUAAGGAACG,-0.0927
4,AUUCCUUUGGCGUAAUGGUAACGCGUCUCCCUCCUAAGGAGAAGACUGCGGGUUCGAGUCCCGUAUGGAACG,-0.126
5,ACUCCGUUGGCGUAAUGGUAACGCGUCUCCCUCCUAAGGAGACGAUUGCGGGUUCGAGUCCCGUACGGGUCG,-0.0156
6,ACUCCGUUGGCGUAAUGGUAACGCGUCUCCCUCCUAAGGAGACGAUUGCGGGUUCGAGUCCCGUACGGGGCG,-0.0565
7,ACUCCGUUGGCGUAAUGGUAACGCGUCUCCCUCCUAAGGAGACGAUUGCGGGUUCGAGUCCCGUAAGGAUUG,-0.134
8,ACUCCGUUGGCGUAAUGGUAACGCGUCUCCCUCCUAAGGAGACGACUGCGGGUUCGAGUCCCGUACGGGAUG,-0.202
9,AUUCCUUUGGCGUAAUGGUAACGCGUCUCCCUCCUAAGGAGAAGAUUGCGGGUUCGAGUCCCGUAUGGAGUG,-0.277
10,AUUCCUUUGGCGUAAUGGUAACGCGUCUCCCUCCUAAGGAGAAGAUUGCGGGUUCGAGUCCCGUAUGGGGUG,-0.216
11,ACUCCGUUGGCGUAAUGGUAACGCGUCUCCCUCCUAAGGAGACGACUGCGGGUUCGAGUCCCGUACGGAUUG,-0.278
12,AUUCCUUUGGCGUAAUGGUAACGCGUCUCCCUCCUAAGGAGAAGACUGCGGGUUCGAGUCCCGUAAGGGGUG,-0.17
13,AUUCCUUUGGCGUAAUGGUAACGCGUCUCCCUCCUAAGGAGAAGAUUGCGGGUUCGAGUCCCGUAAGGAGUG,-0.0299
14,AUUCCUUUGGCGUAAUGGUAACGCGUCUCCCUCCUAAGGAGAAGAUUGCGGGUUCGAGUCCCGUAAGGAACG,-0.0835
15,AUUCCUUUGGCGUAAUGGUAACGCGUCUCCCUCCUAAGGAGAAGAUUGCGGGUUCGAGUCCCGUAUGGAACG,-0.0919
16,ACUCCGUUGGCGUAAUGGUAACGCGUCUCCCUCCUAAGGAGACGAUUGCGGGUUCGAGUCCCGUAUGGAGCG,-0.0459
17,AUUCCUUUGGCGUAAUGGUAACGCGUCUCCCUCCUAAGGAGAAGACUGCGGGUUCGAGUCCCGUAUGGGAUG,-0.312
18,AUUCCUUUGGCGUAAUGGUAACGCGUCUCCCUCCUAAGGAGAAGACUGCGGGUUCGAGUCCCGUACGGAAUG,-0.481
19,AUUCCUUUGGCGUAAUGGUAACGCGUCUCCCUCCUAAGGAGAAGAUUGCGGGUUCGAGUCCCGUAAGGAAUG,0.0017

row,Variant,yeast fitness (ln)
1,ACUCCGUUGGCGUAAUGGUAACGCGUCUCCCUCCUAAGGAGACGAUUGCGGGUUCGAGUCCCGUAAGGGGUG,-0.0434
2,AUUCCUUUGGCGUAAUGGUAACGCGUCUCCCUCCUAAGGAGAAGAUUGCGGGUUCGAGUCCCGUAAGGGGUG,-0.162
3,ACUCCGUUGGCGUAAUGGUAACGCGUCUCCCUCCUAAGGAGACGAUUGCGGGUUCGAGUCCCGUAAGGAGUG,-0.0667
4,AUUCCUUUGGCGUAAUGGUAACGCGUCUCCCUCCUAAGGAGAAGAUUGCGGGUUCGAGUCCCGUAUGGAAUG,-0.057
5,AUUCCUUUGGCGUAAUGGUAACGCGUCUCCCUCCUAAGGAGAAGAUUGCGGGUUCGAGUCCCGUAUGGGUUG,-0.441
6,AUUCCUUUGGCGUAAUGGUAACGCGUCUCCCUCCUAAGGAGAAGAUUGCGGGUUCGAGUCCCGUAAGGAGCG,-0.225
7,AUUCCUUUGGCGUAAUGGUAACGCGUCUCCCUCCUAAGGAGAAGAUUGCGGGUUCGAGUCCCGUAAGGAUCG,-0.0534
8,AUUCCUUUGGCGUAAUGGUAACGCGUCUCCCUCCUAAGGAGAAGAUUGCGGGUUCGAGUCCCGUACGGAAUG,-0.183
9,ACUCCGUUGGCGUAAUGGUAACGCGUCUCCCUCCUAAGGAGACGACUGCGGGUUCGAGUCCCGUACGGGGUG,-0.0094
10,ACUCCGUUGGCGUAAUGGUAACGCGUCUCCCUCCUAAGGAGACGAUUGCGGGUUCGAGUCCCGUACGGAGUG,-0.00628
11,AUUCCUUUGGCGUAAUGGUAACGCGUCUCCCUCCUAAGGAGAAGACUGCGGGUUCGAGUCCCGUAUGGGUUG,-0.525
12,ACUCCGUUGGCGUAAUGGUAACGCGUCUCCCUCCUAAGGAGACGAUUGCGGGUUCGAGUCCCGUACGGGGUG,-0.00408
13,AUUCCUUUGGCGUAAUGGUAACGCGUCUCCCUCCUAAGGAGAAGAUUGCGGGUUCGAGUCCCGUAUGGAUUG,-0.298
14,AUUCCUUUGGCGUAAUGGUAACGCGUCUCCCUCCUAAGGAGAAGACUGCGGGUUCGAGUCCCGUAAGGAAUG,0.00231
15,AUUCCUUUGGCGUAAUGGUAACGCGUCUCCCUCCUAAGGAGAAGAUUGCGGGUUCGAGUCCCGUAAGGGUUG,-0.341
16,ACUCCGUUGGCGUAAUGGUAACGCGUCUCCCUCCUAAGGAGACGACUGCGGGUUCGAGUCCCGUACGGAACG,-0.0267
17,AUUCCUUUGGCGUAAUGGUAACGCGUCUCCCUCCUAAGGAGAAGAUUGCGGGUUCGAGUCCCGUAUGGGGCG,-0.205
18,AUUCCUUUGGCGUAAUGGUAACGCGUCUCCCUCCUAAGGAGAAGAUUGCGGGUUCGAGUCCCGUAUGGGUCG,-0.251
